Data published in PubChem BioAssay.
Records with an inconclusive call do not appear.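 Rule for the calls, unless noted: active = RAM network inhibition above 8.4% in each of two replicates, 3 SD over the compound average; inconclusive = above 8.4% inhibition in only one replicate; inactive = 8.4% inhibition or less in each replicate.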

Columns and labels:
[1] = OD615 S. cerevisiae growth inhibition, permissive medium, pilot counter-assay, permissive growth control for S. cerevisiae lifespan shortening project (AID 705;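 active = growth inhibition above 25% in both replicates, a cutoff set 3 SD above the mean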); conditions: OD615, 24 h, at 10 µM, stronger effect = higher value
Procedure, shortened: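 Material: engineered DeaD yeast; compound dosing: one dose 10 µM, DMSO 0.25% final; measure: yeast growth inhibition indicated by reduced 24 h OD615; detection: OD615 turbidity read; incubation: cells pre-grown 4 h, then 24 h compound exposure, 30 °C humidified; medium: permissive synthetic complete medium with raffinose and galactose carbon sources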

[2] = Restrictive medium S. cerevisiae growth inhibition, OD615, pilot screen of yeast lifespan reduction project, restrictive growth control (AID 706;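 active = growth inhibition above a set limit, 3 SD over mean compound inhibition, in both replicates, cut at about 43% in these data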;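 note: modified DeaD lifespan yeast strain shifted to restrictive glucose medium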); conditions: OD615, 48 h, at 10 µM, stronger effect = higher value
Procedure, shortened: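 material = engineered S. cerevisiae DeaD strain | medium = glucose-based CSMM-D restrictive medium | times = 4 h pre-incubation, 48 h exposure at 30 °C | technique = OD615 absorbance reading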

[3] = viability gain of MRP-1-high H69AR cells under doxorubicin, pilot screen, MRP-1 activator project, CellTiter-Glo, duplicate (AID 807;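 active = viability increase at or above a cutoff of the median across tested compounds plus 3 SD, cut at about 8.5% in these data, passing the limit was not always enough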;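 note: compound pretreatment 18-22 h then 72 h combined with doxorubicin; 0% = doxorubicin alone and 100% = vehicle without doxorubicin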); conditions: H69AR viability with doxorubicin, CellTiter-Glo luminescence; at 10 µM; stronger effect = higher value
[4] = growth suppression of beta-catenin knockout HCT116, pilot screen, human colon tumor cells (AID 823;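 active = cell viability at or below a set limit in both duplicate runs, the limit being the all-compound median minus 4 SD, cut at about 23% in these data, passing the limit was not always enough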;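 note: 0% = wells killed by 20 µM Hyamine and 100% = untreated DMSO cell wells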); conditions: CellTiter-Glo, 60 h, at 10 µM, stronger effect = lower value
[5] = growth suppression of PTEN-deleted HCT116, pilot screen, cell-based, HCT116 clonal line, CellTiter-Glo (AID 824;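 active = viability at or below 27.92% in each of two runs, the all-compound median minus 4 SD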;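 note: 0% = 20 µM Hyamine control and 100% = vehicle cell control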); conditions: 60 h, at 10 µM, stronger effect = lower value
[6] = inhibitors of the yeast RAM network, pilot screen, dse1pr::URA3 reporter, 5-FOA selection (AID 869;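 active = inhibition over a set limit, the all-compound mean plus 3 SD, in both replicate runs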;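 note: 0% = DMSO wells with no growth and 100% = 10 µM 1-NA-PP1 with full growth; RAM network block rescues cells from 5-FOA so hits raise OD615 growth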); conditions: S. cerevisiae dse1pr::URA3 5-FOA growth, OD615, 2 d; at 10 µM; stronger effect = higher value; strain carries analog-sensitive mutant Cbk1 kinase
[7] = RAM signaling pathway blockade in yeast – S. cerevisiae, Pdr1DBD-CYC8 efflux-inhibited sensitized strain, primary screen (AID 1298);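 note: 0% = DMSO untreated cells without growth and 100% = 10 µM 1-NA-PP1 full growth; higher means more yeast growth rescued from 5-FOA killing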; conditions: S. cerevisiae cbk1-as DSE1-URA3 strain, 5-FOA growth OD615, 2 d; at 50 µM; stronger effect = higher value

CCC(=O)N1c2ccccc2-c2nnc(SC)nc2OC1c1ccc(N(C)C)cc1 (stereo not drawn)
inactive: growth inhibition [1] -3.95% | growth inhibition [2] 4.3% | viability increase [3] -6.55% | viability [4] 93.8% | viability [5] 91.5% | inhibition [6] 3.08% | RAM network inhibition [7] 1.82%

Cn1nc(-c2ccc(Cl)cc2)c2cc(C(=O)NC3CC3)sc21
inactive: growth inhibition [1] -7.08% | growth inhibition [2] -1.2% | viability increase [3] -6.68% | viability [4] 83.6% | viability [5] 84.2% | inhibition [6] 3.62% | RAM network inhibition [7] 3.94%

Cc1cc2cc(CCNC(=O)c3c(-c4ccccc4Cl)noc3C)c(=O)[nH]c2cc1C
inactive: growth inhibition [1] -14.1% | growth inhibition [2] -2.13% | viability increase [3] -3.71% | viability [4] 94.9% | viability [5] 94.7% | inhibition [6] 1.85% | RAM network inhibition [7] 3.43%

CCCCC(CC)C(=O)NCCc1ccc(S(N)(=O)=O)cc1 (stereo not drawn)
inactive: growth inhibition [1] -2.48% | growth inhibition [2] -4.13% | viability increase [3] -0.52% | viability [4] 93.2% | viability [5] 97.9% | inhibition [6] 1% | RAM network inhibition [7] -0.82%

O=C(c1cc(-c2ccc(Cl)c(Cl)c2)on1)N1CCCC1
inactive: growth inhibition [1] -5.55% | growth inhibition [2] 0.315% | viability increase [3] 4.2% | viability [4] 111% | viability [5] 102% | inhibition [6] 1.99% | RAM network inhibition [7] 1.27%

CC(=O)c1ccc(NC(=O)CSc2nc3nc(C)cc(C)n3n2)cc1
inactive: growth inhibition [1] -20.6% | growth inhibition [2] -8.37% | viability increase [3] -1.88% | viability [4] 101% | viability [5] 93.9% | inhibition [6] 2.34% | RAM network inhibition [7] 2.78%

CCCN1CCN(CCCNC(=O)c2cc3c(=O)n(C)c4ccccc4c3n2C)CC1
inactive: growth inhibition [1] -5.02% | growth inhibition [2] 0.66% | viability increase [3] -7.07% | viability [4] 64.1% | viability [5] 65.3% | inhibition [6] 0.68% | RAM network inhibition [7] 1.89%

Cc1c(C#N)c2ccccc2n1CCOc1ccccc1F
inactive: growth inhibition [1] -5.92% | growth inhibition [2] -11.9% | viability increase [3] 1.94% | viability [4] 69.8% | viability [5] 68.5% | inhibition [6] 2.25% | RAM network inhibition [7] 6.77%

Cc1cc2ccccc2n1CCNC(=O)c1cccs1
inactive: growth inhibition [1] 0.02% | growth inhibition [2] 7.93% | viability increase [3] -2.29% | viability [4] 92.6% | viability [5] 91.4% | inhibition [6] 1.69% | RAM network inhibition [7] 3.36%

O=C(CSc1nccc2ccccc12)N1CCN(c2ccccn2)CC1
inactive: growth inhibition [1] -3.48% | growth inhibition [2] 8.46% | viability increase [3] -2.78% | viability [4] 97.5% | viability [5] 99.8% | inhibition [6] 0.295% | RAM network inhibition [7] -0.26%

CCCn1c(CN2CCN(C(=O)OCC)CC2)nc2c1c(=O)n(C)c(=O)n2C
inactive: growth inhibition [1] -3.08% | growth inhibition [2] 1.72% | viability increase [3] -2.59% | viability [4] 92.3% | viability [5] 86.5% | inhibition [6] 0.325% | RAM network inhibition [7] 2.5%

CCCc1cc(C(=O)Nc2cccc(Cl)c2)no1
inactive: growth inhibition [1] -7.36% | growth inhibition [2] -1.01% | viability increase [3] 0.77% | viability [4] 102% | viability [5] 97.7% | inhibition [6] 1.44% | RAM network inhibition [7] -1.31%

CCCN1C(=O)c2cc(C(=O)NCCc3cccc(C)c3)ccc2C1O (stereo not drawn)
inactive: growth inhibition [1] -2.76% | growth inhibition [2] 1.97% | viability increase [3] -3.1% | viability [4] 104% | viability [5] 104% | inhibition [6] 0.08% | RAM network inhibition [7] 1.65%

O=C(C1CCCN1S(=O)(=O)c1cccc2cccnc12)N1CCc2ccccc2C1 (stereo not drawn)
inactive: growth inhibition [1] -8.21% | growth inhibition [2] -13.1% | viability increase [3] -1.96% | viability [4] 92.3% | viability [5] 86.7% | inhibition [6] 0.745% | RAM network inhibition [7] 0.84%

COc1ccc(NC(=O)C(CC(=O)O)Cc2ccccc2)cc1 (stereo not drawn)
inactive: growth inhibition [1] -17% | growth inhibition [2] -9.36% | viability increase [3] -0.09% | viability [4] 102% | viability [5] 97.9% | inhibition [6] 1.62% | RAM network inhibition [7] 5.61%

Cc1nc2ccccn2c1/C(O)=C1\C(=O)C(=O)N(CCCN(C)C)C1c1ccc(Cl)cc1 (stereo not drawn)
inactive: growth inhibition [1] -12.2% | growth inhibition [2] -4.13% | viability increase [3] -1.34% | viability [4] 109% | viability [5] 95.9% | inhibition [6] 0.18% | RAM network inhibition [7] -1.78%

CCOC(=O)N1CCN(c2c(Nc3ccc4c(c3)OCCO4)c(=O)c2=O)CC1
inactive: growth inhibition [1] 4.17% | growth inhibition [2] 4.07% | viability increase [3] -1.02% | viability [4] 105% | viability [5] 105% | inhibition [6] 1.1% | RAM network inhibition [7] 2.05%

CCC(=O)N1CCc2cc(Br)cc(S(=O)(=O)N3CCN(C(=O)c4ccco4)CC3)c21
inactive: growth inhibition [1] -4.72% | growth inhibition [2] -21.7% | viability increase [3] -1.56% | viability [4] 91.6% | viability [5] 95.4% | inhibition [6] 2.48% | RAM network inhibition [7] 1.88%

COc1ccc(OCC(=O)Nc2ccccc2OC)cc1
inactive: growth inhibition [1] 11.4% | growth inhibition [2] 7.31% | viability increase [3] -4.87% | viability [4] 105% | viability [5] 101% | inhibition [6] 0.82% | RAM network inhibition [7] -2.32%

Cc1cc(C)n(-c2nc3ccccc3nc2Nc2ccc(CC(=O)O)cc2)n1
inactive: growth inhibition [1] 5.73% | growth inhibition [2] -0.88% | viability increase [3] -1.81% | viability [4] 98.8% | viability [5] 95.5% | inhibition [6] -1.14% | RAM network inhibition [7] -2.71%

COc1ccc(-c2cn3c(C)c(C(=O)Nc4ccncc4)sc3n2)cc1
inactive: growth inhibition [1] -4.55% | growth inhibition [2] -15.3% | viability increase [3] -3.37% | viability [4] 102% | viability [5] 90.1% | inhibition [6] 3.6% | RAM network inhibition [7] 5.99%

CC(=O)Oc1cccc(N2C(=O)C3C(C2=O)C2C=CC3C23CC3)c1 (stereo not drawn)
inactive: growth inhibition [1] -8.98% | growth inhibition [2] -8.59% | viability increase [3] -0.99% | viability [4] 96.9% | viability [5] 101% | inhibition [6] 0.125% | RAM network inhibition [7] 0.63%

COc1ccc(Cn2c(=O)[nH]c3cc(C(=O)NCCCN4CCCC4=O)ccc3c2=O)cc1
inactive: growth inhibition [1] -17.7% | growth inhibition [2] -12.3% | viability increase [3] 0.19% | viability [4] 91.6% | viability [5] 90.4% | inhibition [6] 0.92% | RAM network inhibition [7] 1.36%

CC(=O)c1ccc(OCC(O)CN2CCN(c3ccccn3)CC2)cc1 (stereo not drawn)
inactive: growth inhibition [1] 2.13% | growth inhibition [2] 4.88% | viability increase [3] 0.37% | viability [4] 102% | viability [5] 103% | inhibition [6] 1.18% | RAM network inhibition [7] 2.51%
